Measured values from ChEMBL document CHEMBL1629497, “Synthesis and biological evaluation of new N-alkyl 1-aryl-5-(1H-pyrrol-1-yl)-1H-pyrazole-3-carboxamides as cannabinoid receptor ligands” (Eur J Med Chem, 2010).
Activity calls are given as the source filed them. The calls are words filed in the database; no cut-off is given here.

What was measured:
[1] = biological target: Cannabinoid receptor 1 (Homo sapiens, UniProt P21554); experiment: biochemical; type: cell-based, HEK293
[2] = biological target: Cannabinoid receptor 2 (Homo sapiens, UniProt P34972); experiment: Displacement of [3H]CP-55,940 from recombinant human CB2 receptor transfected in HEK cells; type: cell-based, HEK293
Sequence of Cannabinoid receptor 2 (P34972 whole entry): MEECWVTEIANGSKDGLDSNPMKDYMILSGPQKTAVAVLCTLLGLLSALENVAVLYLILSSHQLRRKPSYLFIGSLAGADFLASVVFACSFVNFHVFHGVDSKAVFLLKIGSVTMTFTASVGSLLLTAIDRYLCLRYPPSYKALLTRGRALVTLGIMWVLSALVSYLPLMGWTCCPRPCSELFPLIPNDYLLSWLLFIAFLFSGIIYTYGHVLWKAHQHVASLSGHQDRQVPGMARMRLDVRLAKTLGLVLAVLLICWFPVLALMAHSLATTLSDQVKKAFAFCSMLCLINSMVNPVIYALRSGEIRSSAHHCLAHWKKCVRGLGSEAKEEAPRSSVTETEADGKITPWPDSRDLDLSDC
Summary of the method: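 Competition binding used membranes from HEK cells transfected with hCB1 or hCB2. Data are means of at least three experiments in duplicate. The selectivity index is Ki(CB2)/Ki(CB1).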

[3] = tested on: Rattus norvegicus; experiment: Antiobesity activity in diet-induced obese Wistar rat assessed as reduction in food intake at 10 mg/kg, ip measured after 24 hrs relative to vehicle-treated control; type: functional, organism-based; design: dose 10 mg/kg
Summary of the method: (§1)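 Adult male Wistar rats (~500 g) were individually housed on an inverted 12:12 h cycle with free access to chow and water. Groups of 7–8, matched for body weight and 3-day food intake, received vehicle or compound i.p. (saline with a few drops of Tween 80, 3 mL/kg) 30 min before lights off. Food and water were weighed at 1–6 h and 24 h. Analysis was by ANOVA and Mann-Whitney.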

[4] = tested on: Rattus norvegicus; experiment: Antiobesity activity in diet-induced obese Wistar rat assessed as water intake at 3 mg/kg, ip measured upto 6 hrs relative to vehicle-treated control; type: functional, organism-based; design: dose 3 mg/kg
Summary of the method: as §1

[5] = tested on: Rattus norvegicus; experiment: Antiobesity activity in diet-induced obese Wistar rat assessed as water intake at 0.1 mg/kg, ip measured after 24 hrs relative to vehicle-treated control; type: functional, organism-based; design: dose 0.1 mg/kg
Summary of the method: as §1

[6] = tested on: Rattus norvegicus; experiment: Antiobesity activity in diet-induced obese Wistar rat assessed as reduction in food intake at 3 mg/kg, ip measured after 1 to 6 hrs relative to vehicle-treated control; type: functional; design: scale not given: the % may be the effect or the level left; conditions: route intraperitoneal
Summary of the method: as §1

[7] = tested on: Rattus norvegicus; experiment: Antiobesity activity in diet-induced obese Wistar rat assessed as reduction in food intake at 10 mg/kg, ip measured after 1 to 6 hrs relative to vehicle-treated control; type: functional; design: scale not given: the % may be the effect or the level left; conditions: route intraperitoneal
Summary of the method: as §1

[8] = tested on: Rattus norvegicus; experiment: Antiobesity activity in diet-induced obese Wistar rat assessed as reduction in food intake at 3 mg/kg, ip measured after 24 hrs relative to vehicle-treated control; type: functional, organism-based; design: dose 3 mg/kg
Summary of the method: as §1

[9] = tested on: Rattus norvegicus; experiment: Antiobesity activity in diet-induced obese Wistar rat assessed as water intake at 10 mg/kg, ip measured upto 6 hrs relative to vehicle-treated control; type: functional, organism-based; design: dose 10 mg/kg
Summary of the method: as §1

[10] = tested on: Rattus norvegicus; experiment: Antiobesity activity in diet-induced obese Wistar rat assessed as water intake at 10 mg/kg, ip measured after 24 hrs relative to vehicle-treated control; type: functional, organism-based; design: dose 10 mg/kg
Summary of the method: as §1

[11] = tested on: Rattus norvegicus; experiment: Antiobesity activity in diet-induced obese Wistar rat assessed as water intake at 1 mg/kg, ip measured after 24 hrs relative to vehicle-treated control; type: functional, organism-based; design: dose 1 mg/kg
Summary of the method: as §1

[12] = tested on: Rattus norvegicus; experiment: Antiobesity activity in diet-induced obese Wistar rat assessed as water intake at 3 mg/kg, ip measured after 24 hrs relative to vehicle-treated control; type: functional, organism-based; design: dose 3 mg/kg
Summary of the method: as §1

Sequence of Cannabinoid receptor 1 (P21554 whole entry): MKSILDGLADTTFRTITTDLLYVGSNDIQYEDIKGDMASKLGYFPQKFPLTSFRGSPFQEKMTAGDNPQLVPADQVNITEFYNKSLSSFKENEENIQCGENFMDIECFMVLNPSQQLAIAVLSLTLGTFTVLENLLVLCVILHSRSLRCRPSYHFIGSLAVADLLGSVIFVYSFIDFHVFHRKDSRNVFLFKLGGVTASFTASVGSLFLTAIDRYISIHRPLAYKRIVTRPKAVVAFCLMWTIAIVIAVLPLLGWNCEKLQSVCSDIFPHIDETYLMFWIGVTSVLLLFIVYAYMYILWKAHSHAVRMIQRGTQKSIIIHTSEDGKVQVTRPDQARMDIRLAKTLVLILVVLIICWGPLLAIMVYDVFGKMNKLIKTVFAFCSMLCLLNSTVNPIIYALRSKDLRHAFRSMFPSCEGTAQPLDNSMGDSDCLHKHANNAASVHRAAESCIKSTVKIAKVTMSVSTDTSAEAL

Compound	Ki [1]	Ki [2]	also measured
Cc1c(C(=O)NC(C)(C)C)nn(-c2ccc(Cl)cc2Cl)c1-n1c(C)ccc1C	151 nM	20.2 nM	–
Cc1c(C(=O)NCCC(C)(C)C)nn(-c2ccc(Cl)cc2Cl)c1-n1c(C)ccc1C	37.5 nM	134 nM	Activity [3]: Active; Activity [4]: inactive; Activity [5]: inactive; Activity [6]: 10%; Activity [7]: 30%; Activity [8]: Active; Activity [9]: inactive; Activity [10]: inactive; Activity [11]: inactive; Activity [12]: inactive
CCCCCCC(C)NC(=O)c1nn(-c2ccc(Cl)cc2Cl)c(-n2c(C)ccc2C)c1C (centres undefined)	105 nM	136 nM	–
CCCCCCC(C)NC(=O)c1nn(-c2ccc(Cl)cc2Cl)c(-n2cccc2)c1C (centres undefined)	157 nM	237 nM	–
Cc1c(C(=O)NCCC(C)(C)C)nn(-c2ccc(Cl)cc2Cl)c1-n1cccc1	45.6 nM	52.4 nM	–
CCCCCNC(=O)c1nn(-c2ccc(Cl)cc2Cl)c(-n2c(C)ccc2C)c1C	182 nM	495 nM	–
CCCCCNC(=O)c1nn(-c2ccc(Cl)cc2Cl)c(-n2cccc2)c1C	81 nM	206 nM	–
Cc1c(C(=O)NC(C)C)nn(-c2ccc(Cl)cc2Cl)c1-n1c(C)ccc1C	234 nM	1800 nM	–
Cc1c(C(=O)NCCCCCO)nn(-c2ccc(Cl)cc2Cl)c1-n1c(C)ccc1C	372 nM	3200 nM	–
CCCCNC(=O)c1nn(-c2ccc(Cl)cc2Cl)c(-n2cccc2)c1C	273 nM	796 nM	–
CCC(C)(C)NC(=O)c1nn(-c2ccc(Cl)cc2Cl)c(-n2cccc2)c1C	47.6 nM	5.7 nM	–
CCCCCCCNC(=O)c1nn(-c2ccc(Cl)cc2Cl)c(-n2c(C)ccc2C)c1C	97.2 nM	205 nM	–
